Converted amounts (≈) assume the structure as drawn. The source made the active and inactive calls. The rule behind the calls is not given here.
target: Cytochrome P450 2D6 (Homo sapiens, UniProt P10635); assay: Inhibition of CYP2D6 in human liver microsomes assessed as dextromethorphan O-demethylation by LC-MS/MS analysis; format: ADME, Microsome; details: not given
Sequence (P10635 whole entry): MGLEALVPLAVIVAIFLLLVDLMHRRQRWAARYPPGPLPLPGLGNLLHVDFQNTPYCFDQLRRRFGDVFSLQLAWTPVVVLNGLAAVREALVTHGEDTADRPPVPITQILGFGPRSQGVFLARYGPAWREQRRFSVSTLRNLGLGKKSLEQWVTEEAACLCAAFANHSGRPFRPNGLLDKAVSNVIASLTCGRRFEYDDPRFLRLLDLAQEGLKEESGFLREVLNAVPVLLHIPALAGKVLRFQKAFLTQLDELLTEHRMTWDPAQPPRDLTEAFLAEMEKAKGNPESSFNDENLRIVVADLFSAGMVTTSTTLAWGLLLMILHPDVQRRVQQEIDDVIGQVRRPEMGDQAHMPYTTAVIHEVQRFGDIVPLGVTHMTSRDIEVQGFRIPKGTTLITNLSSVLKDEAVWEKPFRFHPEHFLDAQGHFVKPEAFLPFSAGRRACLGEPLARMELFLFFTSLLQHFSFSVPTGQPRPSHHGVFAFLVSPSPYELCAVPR

IC50 [µM]	SMILES
> 50	O=C(O)Cn1c2c(c3cc(F)ccc31)CN(C(=O)c1cccs1)CC2
> 50	O=C(O)Cn1c2c(c3ccccc31)CN(C(=O)c1cccc(Cl)c1)CC2

target: T1, Prostaglandin D2 receptor 2 (Homo sapiens) (UniProt Q9Y5Y4); assay: Selectivity factor, ratio of IC50 for recombinant human CRTH2 receptor in presence of human serum albumin to IC50 for recombinant human CRTH2 receptor in absence of human serum albumin; details: not given
T1 sequence (whole entry): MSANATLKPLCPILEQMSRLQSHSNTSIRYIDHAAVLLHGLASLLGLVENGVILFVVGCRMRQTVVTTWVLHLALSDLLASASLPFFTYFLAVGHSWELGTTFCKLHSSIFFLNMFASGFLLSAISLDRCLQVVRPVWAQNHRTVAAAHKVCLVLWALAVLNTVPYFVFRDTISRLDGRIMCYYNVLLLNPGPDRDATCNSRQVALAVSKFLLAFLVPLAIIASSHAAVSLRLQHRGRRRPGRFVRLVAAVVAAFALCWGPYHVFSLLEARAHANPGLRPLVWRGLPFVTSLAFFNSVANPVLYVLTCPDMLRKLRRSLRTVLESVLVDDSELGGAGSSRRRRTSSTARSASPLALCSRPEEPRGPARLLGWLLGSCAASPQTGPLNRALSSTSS
How it was run: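 Competitive [³H]PGD₂ (2.5 nM) displacement on membranes from HEK-293 cells stably expressing hCRTh2. Buffer C was 50 mM Tris, pH 7.4, 100 mM NaCl, 1 mM EDTA and 0.1% BSA, run with or without 0.5% HSA. Membrane was 80 μg protein/well, incubated 90 min at room temperature, then filtered and counted by scintillation. Nonspecific binding was taken with 10 μM PGD₂. f_HSA = IC₅₀(HSA)/IC₅₀(buffer).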

Ratio IC50	SMILES
3	O=C(O)Cn1c2c(c3cc(F)ccc31)CN(C(=O)c1cccs1)CC2
3	O=C(O)Cn1c2c(c3ccccc31)CN(C(=O)c1cccc(Cl)c1)CC2

target: T2, Chemoattractant receptor-homologous molecule expressed on Th2 cells (Cavia porcellus) (UniProt Q56D28); assay: Antagonist activity at guinea pig CRTH2 receptor assessed as inhibition of calcium flux by cell-based FLIPR assay; format: functional; details: not given
T2 sequence (whole entry): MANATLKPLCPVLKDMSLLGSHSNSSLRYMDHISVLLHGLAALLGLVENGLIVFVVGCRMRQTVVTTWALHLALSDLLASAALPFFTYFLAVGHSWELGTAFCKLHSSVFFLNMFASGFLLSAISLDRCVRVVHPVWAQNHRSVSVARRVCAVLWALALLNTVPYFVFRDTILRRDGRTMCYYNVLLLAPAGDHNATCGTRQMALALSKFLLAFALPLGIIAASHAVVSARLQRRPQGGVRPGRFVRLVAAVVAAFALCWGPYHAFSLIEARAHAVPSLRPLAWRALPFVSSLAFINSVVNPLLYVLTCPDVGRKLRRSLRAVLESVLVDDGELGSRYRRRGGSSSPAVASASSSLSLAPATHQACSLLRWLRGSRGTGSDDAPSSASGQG

inhibition	SMILES
Active	O=C(O)Cn1c2c(c3cc(F)ccc31)CN(C(=O)c1cccs1)CC2
Active	O=C(O)Cn1c2c(c3ccccc31)CN(C(=O)c1cccc(Cl)c1)CC2

tested on: not listed separately; assay: Solubility of the compound in aqueous buffer at pH 4; format: physicochemical; details: not given
How it was run: (§1)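 Compound was stirred in water, 60 mM citrate buffer pH 4 or 70 mM phosphate buffer pH 7 at 300 rpm, 25 °C, for 24 h. The mixture was filtered, and the filtrate concentration was measured by HPLC-UV at 250 nm against a calibration curve.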

solubility [µg/mL]	SMILES
80 (≈ 223 µM)	O=C(O)Cn1c2c(c3cc(F)ccc31)CN(C(=O)c1cccs1)CC2
180 (≈ 488 µM)	O=C(O)Cn1c2c(c3ccccc31)CN(C(=O)c1cccc(Cl)c1)CC2

tested on: not listed separately; assay: n-octanol-KH2PO4-Na2HPO4 buffer partition coefficient, log D of the compound at pH 7.4 by shake flask method; format: physicochemical; details: not given

logD	SMILES
0.2	O=C(O)Cn1c2c(c3cc(F)ccc31)CN(C(=O)c1cccs1)CC2
-0.5	O=C(O)Cn1c2c(c3ccccc31)CN(C(=O)c1cccc(Cl)c1)CC2

tested on: not listed separately; assay: Elimination half life in human plasma at 1 mM by HR-LC-MS analysis; format: ADME, cell-free; details: read-out: beta t1/2

half-life [h]	SMILES
> 4	O=C(O)Cn1c2c(c3cc(F)ccc31)CN(C(=O)c1cccs1)CC2
> 4	O=C(O)Cn1c2c(c3ccccc31)CN(C(=O)c1cccc(Cl)c1)CC2

tested on: not listed separately; assay: Intrinsic clearance in rat liver microsomes measured per mg of protein at 1 uM by LC/MS-MS analysis; format: ADME, Microsome; details: read-out: CLH

microsomal CLint at 1 µM [µL/min/mg]	SMILES
8	O=C(O)Cn1c2c(c3cc(F)ccc31)CN(C(=O)c1cccs1)CC2
24	O=C(O)Cn1c2c(c3ccccc31)CN(C(=O)c1cccc(Cl)c1)CC2

tested on: not listed separately; assay: Half life in simulated gastric fluid at 2 uM by LC-MS analysis; format: physicochemical; details: not given
How it was run: (§2)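 Compounds were incubated in simulated gastric fluid for 1 h or simulated intestinal fluid for 4 h. Unchanged parent was quantified by LC-MS.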

half-life at 2 µM [h]	SMILES
> 1	O=C(O)Cn1c2c(c3cc(F)ccc31)CN(C(=O)c1cccs1)CC2
> 1	O=C(O)Cn1c2c(c3ccccc31)CN(C(=O)c1cccc(Cl)c1)CC2

tested on: not listed separately; assay: Intrinsic clearance in human liver microsomes measured per mg of protein at 1 uM by LC/MS-MS analysis; format: ADME, Microsome; details: read-out: CLH

microsomal CLint at 1 µM [µL/min/mg]	SMILES
< 4	O=C(O)Cn1c2c(c3cc(F)ccc31)CN(C(=O)c1cccs1)CC2
5	O=C(O)Cn1c2c(c3ccccc31)CN(C(=O)c1cccc(Cl)c1)CC2

target: T3, Prostaglandin D2 receptor 2 (Mus musculus) (UniProt Q9Z2J6); assay: Antagonist activity at mouse CRTH2 receptor assessed as inhibition of calcium flux by cell-based FLIPR assay; format: functional; details: not given
T3 sequence (whole entry): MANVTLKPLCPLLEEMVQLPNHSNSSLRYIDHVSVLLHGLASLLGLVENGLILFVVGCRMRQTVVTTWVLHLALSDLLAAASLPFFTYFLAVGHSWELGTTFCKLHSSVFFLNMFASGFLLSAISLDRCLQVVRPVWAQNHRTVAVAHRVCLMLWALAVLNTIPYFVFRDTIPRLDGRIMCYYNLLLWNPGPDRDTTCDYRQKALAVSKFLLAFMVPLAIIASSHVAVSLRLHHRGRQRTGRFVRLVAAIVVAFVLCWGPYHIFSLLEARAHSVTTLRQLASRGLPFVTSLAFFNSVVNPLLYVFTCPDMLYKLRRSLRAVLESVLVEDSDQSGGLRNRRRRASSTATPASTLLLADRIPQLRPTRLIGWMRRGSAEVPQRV

inhibition	SMILES
Active	O=C(O)Cn1c2c(c3cc(F)ccc31)CN(C(=O)c1cccs1)CC2
Active	O=C(O)Cn1c2c(c3ccccc31)CN(C(=O)c1cccc(Cl)c1)CC2

tested on: not listed separately; assay: Elimination half life in Sprague-Dawley rat plasma at 1 mM by HR-LC-MS analysis; format: ADME, cell-free; details: read-out: beta t1/2

half-life [h]	SMILES
> 4	O=C(O)Cn1c2c(c3cc(F)ccc31)CN(C(=O)c1cccs1)CC2
> 4	O=C(O)Cn1c2c(c3ccccc31)CN(C(=O)c1cccc(Cl)c1)CC2

target: Cytochrome P450 2C9 (Homo sapiens, UniProt P11712); assay: Inhibition of CYP2C9 in human liver microsomes assessed as diclofenac 4'-hydroxylation by LC-MS/MS analysis; format: ADME, Microsome; details: not given
Sequence (P11712 whole entry): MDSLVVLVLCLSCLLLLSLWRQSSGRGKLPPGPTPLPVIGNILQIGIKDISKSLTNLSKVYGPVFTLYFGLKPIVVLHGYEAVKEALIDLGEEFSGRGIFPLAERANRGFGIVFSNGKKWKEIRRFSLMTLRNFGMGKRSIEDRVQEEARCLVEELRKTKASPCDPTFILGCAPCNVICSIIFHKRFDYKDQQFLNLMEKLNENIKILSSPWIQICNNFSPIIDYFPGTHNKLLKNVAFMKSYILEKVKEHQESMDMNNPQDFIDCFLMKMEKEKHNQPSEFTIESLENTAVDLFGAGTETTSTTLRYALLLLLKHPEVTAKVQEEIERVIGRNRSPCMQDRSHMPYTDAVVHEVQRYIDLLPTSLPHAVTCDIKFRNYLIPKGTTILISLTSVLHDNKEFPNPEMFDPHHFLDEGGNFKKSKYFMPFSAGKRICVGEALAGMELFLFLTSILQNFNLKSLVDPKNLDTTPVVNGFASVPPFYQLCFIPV

IC50 [µM]	SMILES
43	O=C(O)Cn1c2c(c3cc(F)ccc31)CN(C(=O)c1cccs1)CC2
> 50	O=C(O)Cn1c2c(c3ccccc31)CN(C(=O)c1cccc(Cl)c1)CC2

tested on: not listed separately; assay: Solubility of the compound in aqueous buffer at pH 7; format: physicochemical; details: not given; how it was run: as §1

solubility [µg/mL]	SMILES
930 (≈ 2590 µM)	O=C(O)Cn1c2c(c3cc(F)ccc31)CN(C(=O)c1cccs1)CC2
815 (≈ 2210 µM)	O=C(O)Cn1c2c(c3ccccc31)CN(C(=O)c1cccc(Cl)c1)CC2

tested on: not listed separately; assay: Intrinsic clearance in rat hepatocytes measured per 10^6 cells at 1 uM by LC/MS-MS analysis; format: ADME, cell-based, Hepatocyte; details: read-out: CLH

hepatocyte CLint at 1 µM [µL/min/1e6 cells]	SMILES
2.1	O=C(O)Cn1c2c(c3cc(F)ccc31)CN(C(=O)c1cccs1)CC2
1.4	O=C(O)Cn1c2c(c3ccccc31)CN(C(=O)c1cccc(Cl)c1)CC2

tested on: not listed separately; assay: Half life in simulated intestinal fluid at 2 uM by LC-MS analysis; format: physicochemical; details: not given; how it was run: as §2

half-life at 2 µM [h]	SMILES
> 4	O=C(O)Cn1c2c(c3cc(F)ccc31)CN(C(=O)c1cccs1)CC2
> 4	O=C(O)Cn1c2c(c3ccccc31)CN(C(=O)c1cccc(Cl)c1)CC2

target: T4, Prostaglandin D2 receptor 2 (Homo sapiens, UniProt Q9Y5Y4); assay: Antagonist activity at CRTH2 receptor in human eosinophils assessed as inhibition of PGD2-induced cell shape change incubated for 1 hr prior to PGD2 induction measured after 5 mins by FACS flow cytometric analysis in presence of human plasma; details: in the assay text read “incubated for 10 mins” for “incubated for 1 hr”
T4 sequence (Q9Y5Y4 whole entry): T1 sequence (whole entry)
How it was run: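 Polymorphonuclear cells isolated from healthy-donor blood on a Polymorphprep gradient (500g, 30 min), erythrocytes lysed hypotonically. Cells stained 1 h with CD49d-APC, mixed with human plasma, preincubated with antagonist, then stimulated with 15 nM PGD2 for 5 min at 37 °C. Fixed in cold 1% paraformaldehyde. Eosinophils gated by CD49d/SSC; activation read as % cells with raised forward scatter.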

IC50 [µM]	SMILES
0.034	O=C(O)Cn1c2c(c3cc(F)ccc31)CN(C(=O)c1cccs1)CC2
0.05	O=C(O)Cn1c2c(c3ccccc31)CN(C(=O)c1cccc(Cl)c1)CC2

tested on: not listed separately; assay: Protein binding in plasma (unknown origin); format: ADME, cell-free; details: read-out: PPB

fraction unbound	SMILES
< 0.03	O=C(O)Cn1c2c(c3cc(F)ccc31)CN(C(=O)c1cccs1)CC2
< 0.03	O=C(O)Cn1c2c(c3ccccc31)CN(C(=O)c1cccc(Cl)c1)CC2

target: Cytochrome P450 3A4 (Homo sapiens, UniProt P08684); assay: Inhibition of CYP3A4 in human liver microsomes assessed as midazolam-1'-hydroxylation by LC-MS/MS analysis; format: ADME, Microsome; details: not given
Sequence (P08684 whole entry): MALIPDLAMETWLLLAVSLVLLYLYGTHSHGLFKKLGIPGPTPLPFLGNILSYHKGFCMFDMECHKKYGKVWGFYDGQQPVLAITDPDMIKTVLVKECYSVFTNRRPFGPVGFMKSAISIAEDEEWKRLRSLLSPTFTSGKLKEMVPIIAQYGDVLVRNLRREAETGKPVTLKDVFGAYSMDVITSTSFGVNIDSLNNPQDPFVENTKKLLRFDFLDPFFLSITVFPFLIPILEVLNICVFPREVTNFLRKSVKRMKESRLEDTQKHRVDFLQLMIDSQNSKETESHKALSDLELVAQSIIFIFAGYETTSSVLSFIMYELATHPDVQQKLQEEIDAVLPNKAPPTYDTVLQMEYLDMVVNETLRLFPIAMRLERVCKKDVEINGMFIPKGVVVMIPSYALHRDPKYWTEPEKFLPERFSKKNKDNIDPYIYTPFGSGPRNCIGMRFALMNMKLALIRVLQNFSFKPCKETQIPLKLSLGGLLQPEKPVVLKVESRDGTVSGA

IC50 [µM]	SMILES
> 50	O=C(O)Cn1c2c(c3cc(F)ccc31)CN(C(=O)c1cccs1)CC2
> 50	O=C(O)Cn1c2c(c3ccccc31)CN(C(=O)c1cccc(Cl)c1)CC2

Reference: ChEMBL document CHEMBL2385063, “Identification of 2-(2-(1-naphthoyl)-8-fluoro-3,4-dihydro-1H-pyrido[4,3-b]indol-5(2H)-yl)acetic acid (setipiprant/ACT-129968), a potent, selective, and orally bioavailable chemoattractant receptor-homologous molecule expressed on Th2 cells (CRTH2) antagonist” (J Med Chem, 2013)
